Legend:
Type in all cases: functional
786-0 = experiment: Growth inhibition of human 786-0 cells at 10 uM after 48 hrs by coulter counter method; conditions: 786-0, 48 h, read-out: GI
How it was run: (§1)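 NCI 60-cell-line panel, single dose. Compound dissolved first in DMSO, then diluted in phosphate-buffered saline so that every final dilution held under 1% DMSO. Duplicate wells received cells at 6 × 10⁴ cells/ml. Controls held PBS/DMSO at the same dilution. Plates were incubated 48 h at 37 °C under 5% CO₂. Cells were then diluted 10-fold in saline and counted on a Coulter counter, with counts corrected for the dilution. Results are given as percent growth inhibition.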

SN12C = experiment: Growth inhibition of human SN12C cells at 10 uM after 48 hrs by coulter counter method; conditions: read-out: GI; how it was run: as §1
NCI-H23 = experiment: Growth inhibition of human NCI-H23 cells at 10 uM after 48 hrs by coulter counter method; conditions: NCI-H23, 48 h, read-out: GI; how it was run: as §1
NCI-H322M = experiment: Growth inhibition of human NCI-H322M cells at 10 uM after 48 hrs by coulter counter method; conditions: read-out: GI; how it was run: as §1
NCI-H522 = experiment: Growth inhibition of human NCI-H522 cells at 10 uM after 48 hrs by coulter counter method; conditions: NCI-H522, 48 h, read-out: GI; how it was run: as §1
PC-3 = experiment: Growth inhibition of human PC3 cells at 10 uM after 48 hrs by coulter counter method; conditions: PC-3, 48 h, read-out: GI; how it was run: as §1
T47D = experiment: Growth inhibition of human T47D cells at 10 uM after 48 hrs by coulter counter method; conditions: read-out: GI; how it was run: as §1
MDA-MB-468 = experiment: Growth inhibition of human MDA-MB-468 cells at 10 uM after 48 hrs by coulter counter method; conditions: MDA-MB-468, 48 h, read-out: GI; how it was run: as §1
MOLT-4 = experiment: Growth inhibition of human MOLT4 cells at 10 uM after 48 hrs by coulter counter method; conditions: MOLT-4, 48 h, read-out: GI; how it was run: as §1
K562 = experiment: Growth inhibition of human K562 cells at 10 uM after 48 hrs by coulter counter method; conditions: K562, 48 h, read-out: GI; how it was run: as §1
SNB-75 = experiment: Growth inhibition of human SNB75 cells at 10 uM after 48 hrs by coulter counter method; conditions: SNB-75, 48 h, read-out: GI; how it was run: as §1
BT-549 = experiment: Growth inhibition of human BT549 cells at 10 uM after 48 hrs by coulter counter method; conditions: BT-549, 48 h, read-out: GI; how it was run: as §1
NCI/ADR-RES = experiment: Growth inhibition of human NCI/ADR-RES cells at 10 uM after 48 hrs by coulter counter method; conditions: read-out: GI; how it was run: as §1
HCT-116 = experiment: Growth inhibition of human HCT116 cells at 10 uM after 48 hrs by coulter counter method; conditions: HCT-116, 48 h, read-out: GI; how it was run: as §1
SF-268 = experiment: Growth inhibition of human SF268 cells at 10 uM after 48 hrs by coulter counter method; conditions: SF-268, 48 h, read-out: GI; how it was run: as §1
U-251 = experiment: Growth inhibition of human U251 cells at 10 uM after 48 hrs by coulter counter method; conditions: U-251, 48 h, read-out: GI; how it was run: as §1
UACC-257 = experiment: Growth inhibition of human UACC257 cells at 10 uM after 48 hrs by coulter counter method; conditions: UACC-257, 48 h, read-out: GI; how it was run: as §1
A498 = experiment: Growth inhibition of human A498 cells at 10 uM after 48 hrs by coulter counter method; conditions: A498, 48 h, read-out: GI; how it was run: as §1
A549 = experiment: Growth inhibition of human A549 cells at 10 uM after 48 hrs by coulter counter method; conditions: A549, 48 h, read-out: GI; how it was run: as §1
SF-295 = experiment: Growth inhibition of human SF295 cells at 10 uM after 48 hrs by coulter counter method; conditions: SF-295, 48 h, read-out: GI; how it was run: as §1
MDA-MB-435 = experiment: Growth inhibition of human MDA-MB-435 cells at 10 uM after 48 hrs by coulter counter method; conditions: MDA-MB-435, 48 h, read-out: GI; how it was run: as §1
HCT-15 = experiment: Growth inhibition of human HCT15 cells at 10 uM after 48 hrs by coulter counter method; conditions: HCT-15, 48 h, read-out: GI; how it was run: as §1
SK-MEL-28 = experiment: Growth inhibition of human SK-MEL-28 cells at 10 uM after 48 hrs by coulter counter method; conditions: SK-MEL-28, 48 h, read-out: GI; how it was run: as §1
HT-29 = experiment: Growth inhibition of human HT-29 cells at 10 uM after 48 hrs by coulter counter method; conditions: HT-29, 48 h, read-out: GI; how it was run: as §1
SK-MEL-2 = experiment: Growth inhibition of human SK-MEL-2 cells at 10 uM after 48 hrs by coulter counter method; conditions: SK-MEL-2, 48 h, read-out: GI; how it was run: as §1
ACHN = experiment: Growth inhibition of human ACHN cells at 10 uM after 48 hrs by coulter counter method; conditions: read-out: GI; how it was run: as §1
KM12 = experiment: Growth inhibition of human KM12 cells at 10 uM after 48 hrs by coulter counter method; conditions: KM12, 48 h, read-out: GI; how it was run: as §1
RPMI-8226 = experiment: Growth inhibition of human RPMI8226 cells at 10 uM after 48 hrs by coulter counter method; conditions: RPMI-8226, 48 h, read-out: GI; how it was run: as §1
SR = experiment: Growth inhibition of human SR cells at 10 uM after 48 hrs by coulter counter method; conditions: read-out: GI; how it was run: as §1
UO-31 = experiment: Growth inhibition of human UO31 cells at 10 uM after 48 hrs by coulter counter method; conditions: UO-31, 48 h, read-out: GI; how it was run: as §1
IGROV-1 = experiment: Growth inhibition of human IGROV1 cells at 10 uM after 48 hrs by coulter counter method; conditions: IGROV-1, 48 h, read-out: GI; how it was run: as §1
UACC-62 = experiment: Growth inhibition of human UACC62 cells at 10 uM after 48 hrs by coulter counter method; conditions: UACC-62, 48 h, read-out: GI; how it was run: as §1
CCRF-CEM = experiment: Growth inhibition of human CCRF-CEM cells at 10 uM after 48 hrs by coulter counter method; conditions: read-out: GI; how it was run: as §1
SK-MEL-5 = experiment: Growth inhibition of human SK-MEL-5 cells at 10 uM after 48 hrs by coulter counter method; conditions: SK-MEL-5, 48 h, read-out: GI; how it was run: as §1
NCI-H226 = experiment: Growth inhibition of human NCI-H226 cells at 10 uM after 48 hrs by coulter counter method; conditions: NCI-H226, 48 h, read-out: GI; how it was run: as §1
SNB-19 = experiment: Growth inhibition of human SNB19 cells at 10 uM after 48 hrs by coulter counter method; conditions: SNB-19, 48 h, read-out: GI; how it was run: as §1
EKVX = experiment: Growth inhibition of human EKVX cells at 10 uM after 48 hrs by coulter counter method; conditions: read-out: GI; how it was run: as §1
LOX IMVI = experiment: Growth inhibition of human LOXIMVI cells at 10 uM after 48 hrs by coulter counter method; conditions: read-out: GI; how it was run: as §1
HL-60(TB) = experiment: Growth inhibition of human HL-60(TB) cells at 10 uM after 48 hrs by coulter counter method; conditions: HL-60, 48 h, read-out: GI
How it was run: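 Single-dose screen on the NCI 60-line panel (leukemia subpanel). Compound is dissolved in DMSO and diluted in PBS, with final DMSO below 1%. Duplicate wells hold 6 × 10⁴ cells/ml at 37 °C, 5% CO₂, for 48 h. Cells are counted by Coulter counter after 10-fold saline dilution. Read-out is percent growth versus PBS/DMSO controls, expressed as % growth inhibition.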

M14 = experiment: Growth inhibition of human M14 cells at 10 uM after 48 hrs by coulter counter method; conditions: M14, 48 h, read-out: GI; how it was run: as §1
TK-10 = experiment: Growth inhibition of human TK10 cells at 10 uM after 48 hrs by coulter counter method; conditions: TK-10, 48 h, read-out: GI; how it was run: as §1
OVCAR-8 = experiment: Growth inhibition of human OVCAR8 cells at 10 uM after 48 hrs by coulter counter method; conditions: OVCAR-8, 48 h, read-out: GI; how it was run: as §1
CAKI-1 = experiment: Growth inhibition of human Caki1 cells at 10 uM after 48 hrs by coulter counter method; conditions: CAKI-1, 48 h, read-out: GI; how it was run: as §1
Malme-3M = experiment: Growth inhibition of human MALME-3M cells at 10 uM after 48 hrs by coulter counter method; conditions: read-out: GI; how it was run: as §1
MCF7 = experiment: Growth inhibition of human MCF7 cells at 10 uM after 48 hrs by coulter counter method; conditions: MCF7, 48 h, read-out: GI; how it was run: as §1

Measured: inhibition of growth at 10 µM

O=C1N=C2SC(c3ccccc3)=NN2C1=O
10.7%: PC-3
15.5%: UACC-257
25.7%: UO-31
12.6%: RPMI-8226
12.4%: NCI-H522
10.8%: NCI-H322M
< 10%: all other assays above

NC1=CC(N)=NC2OC(c3ccc(Cl)cc3)=NN12 (stereo not given)
16.3%: PC-3
14%: NCI-H522
20.5%: CAKI-1
10.3%: SK-MEL-2
23.8%: UO-31
< 10%: all other assays above

From ChEMBL document CHEMBL1926577, “Novel 1,3,4-heterodiazole analogues: synthesis and in-vitro antitumor activity” (2012)
